Consider 14 compounds from PubChem BioAssay.

One may read the viability as a read-out of living cells in per cent, often relative to untreated cells. The term inhibition denotes the relative decrease from the control value, in per cent.

The nature of test [1]: Her2 expression decrease, cell viability multiplex – SKBR3 breast tumor cells, AlphaScreen, ATP viability, primary screen (AID 461;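 active means Her2 level under about 52% in both replicate screens, with viability over 70% of control, limit read from the data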;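 on Her2 level: lower value means less Her2 protein in the cells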;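 on viability: percent of carrier control wells set as 100% viability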). To be noted: SKBR3 Her2 protein level, 18-24 h, measured here: SKBR3 viability, ATP luminescence, at 10 µM.
Test [2] addresses Receptor tyrosine-protein kinase erbB-2 (Homo sapiens) (UniProt P04626). The description is as above. The settings on record: 18-24 h, at 10 µM, stronger effect = lower value.
Test [3] in a line: reduced viability of SK-BR-3 breast cancer cells – cell-based, 24 h, human, pilot screen (AID 572).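 Further: compound exposure lasted between 18 and 24 h rather than exactly 24 h; 100% = carrier-treated control wells.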 The settings on record: SK-BR-3 viability, CellTiter-Glo luminescence, at 10 µM, stronger effect = lower value. (Cellular ATP, detected with luciferase, serves as a proxy for viable cell number.)
Test [4] in a line: HUVEC growth inhibition – cell-based, human, primary screen (AID 575;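 active means viability at or below 30% in both replicate assays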;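 further: 100% = median of untreated cell wells with 0.1% DMSO on each plate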). The settings on record: HUVEC proliferation, CellTiter-Glo luminescence, 72 h; at 10 µM; stronger effect = lower value. The gist of the method: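 System – primary HUVEC, no more than 12 passages · Medium – Low-serum (2% FBS) EBM, supplemented · Times – 72 h exposure, 37 °C, 5% CO2, 30 min RT equilibration · Measured by – luminescent ATP assay · Read-out – % viability relative to median vehicle-well signal on each plate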

Test [5] is described as follows: H69AR cell proliferation blockers – human, duplicate replicates, primary screen (AID 580;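 active means viability at or under a set limit in both replicates, limit being median viability minus 3 SD, cut at about 48% in these data, passing the limit was not always enough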;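 further: 100% = mean luminescence of untreated wells and 0% = no signal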). To be noted: H69AR lung tumor cells viability, ATP luminescence, 72 h; at 10 µM; stronger effect = lower value.
Test [6] is described as follows: MRP1 drug-resistance reversers in H69AR cells – cell-based, doxorubicin co-treatment, pilot screen (AID 601;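 active means viability loss from added drug above about 55%, and viability with drug at most 40%, in both replicates, limit read from the data, passing the limit was not always enough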). The settings on record: CellTiter-Glo, 72 h, at 10 µM; for differential viability (reversal): stronger effect = higher value.
The nature of test [7]: yeast transport mutant growth inhibition pilot in 384-well plates, post-Golgi transport modulator project (AID 636; in the data active means inhibition above about 31%). To be noted: absorbance 615 nm, about 18 h, stronger effect = higher value.
Test [8] in a line: growth suppression of yeast trafficking mutant, preliminary HTS, modulators of trafficking downstream of Golgi apparatus project, 1536-format plate, OD 615 nm (AID 637; in the data active means inhibition above about 30%). To be noted: yeast transport mutant growth, absorbance 615 nm, 18 h; stronger effect = higher value.
[9] abbreviates: H69AR cells + 2 uM doxorubicin, measured here: viability with 2 uM doxorubicin, stronger effect = lower value.
Setting [10] is: H69AR cells, compound alone cytotoxicity.

Active and inactive are the calls of the source.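 How the source made its calls, unless noted: active means viability at or below 10% of carrier control in both of two separate runs; inconclusive means viability at or below 10% in only one of the two runs; inactive means the rest.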

Sequence of Receptor tyrosine-protein kinase erbB-2 (Homo sapiens) (P04626 whole entry, looked up): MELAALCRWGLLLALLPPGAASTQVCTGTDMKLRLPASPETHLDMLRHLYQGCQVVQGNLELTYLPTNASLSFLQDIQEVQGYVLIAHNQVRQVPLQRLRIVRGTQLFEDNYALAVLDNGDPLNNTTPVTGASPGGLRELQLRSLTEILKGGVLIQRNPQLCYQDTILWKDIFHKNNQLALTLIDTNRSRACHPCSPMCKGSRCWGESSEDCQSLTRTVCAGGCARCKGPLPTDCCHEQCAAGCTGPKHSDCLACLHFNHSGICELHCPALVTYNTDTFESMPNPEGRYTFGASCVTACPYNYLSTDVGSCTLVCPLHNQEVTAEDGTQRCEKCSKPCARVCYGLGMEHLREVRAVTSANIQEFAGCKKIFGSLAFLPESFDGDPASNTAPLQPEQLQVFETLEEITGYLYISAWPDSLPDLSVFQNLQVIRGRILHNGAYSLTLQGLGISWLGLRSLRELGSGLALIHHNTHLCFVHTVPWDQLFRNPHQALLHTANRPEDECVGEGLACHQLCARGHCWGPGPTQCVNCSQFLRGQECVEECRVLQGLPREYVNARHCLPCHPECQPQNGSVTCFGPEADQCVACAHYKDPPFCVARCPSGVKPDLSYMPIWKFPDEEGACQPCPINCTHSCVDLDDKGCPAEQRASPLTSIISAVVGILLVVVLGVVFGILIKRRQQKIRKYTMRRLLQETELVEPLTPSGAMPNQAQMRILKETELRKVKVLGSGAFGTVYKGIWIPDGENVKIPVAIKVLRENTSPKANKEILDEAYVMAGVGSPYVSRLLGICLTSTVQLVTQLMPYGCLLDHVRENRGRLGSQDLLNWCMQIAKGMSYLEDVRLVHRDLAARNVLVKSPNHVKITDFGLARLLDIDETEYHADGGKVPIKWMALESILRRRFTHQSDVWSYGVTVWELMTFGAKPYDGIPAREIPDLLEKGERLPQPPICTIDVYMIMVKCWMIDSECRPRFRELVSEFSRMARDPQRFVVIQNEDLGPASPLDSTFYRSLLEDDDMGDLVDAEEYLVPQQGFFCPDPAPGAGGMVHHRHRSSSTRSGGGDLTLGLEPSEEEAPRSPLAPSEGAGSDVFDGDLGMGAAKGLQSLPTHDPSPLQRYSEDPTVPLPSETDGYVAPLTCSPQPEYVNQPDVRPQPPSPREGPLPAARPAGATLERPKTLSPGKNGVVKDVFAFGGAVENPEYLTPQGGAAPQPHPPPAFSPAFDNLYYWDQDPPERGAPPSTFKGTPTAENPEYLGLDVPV

Consider `CCOc1ccccc1NC(=O)CN(c1ccc(C)cc1)S(=O)(=O)c1c(C)noc1C`, for which the viability in test [1] was 133%; in test [3], 133% (inactive); in test [4], 68.3% (inactive); in test [5] it was 81% (inactive); in test [6] (setting [9]) it was 90.1%; in test [6] (setting [10]), 81%. In test [2], the Her2 level is 87% (inactive). The differential viability (reversal) in test [6] (H69AR cells + 2 uM doxorubicin) was -9.07% (inactive). Besides, the inhibition in test [7] is -4.46% (inactive); in test [8], 5.56% (inactive).

Take `O=C(c1cccc(C(=O)N2CCN(c3ccccc3)CC2)c1)N1CCN(c2ccccc2)CC1`: the viability in test [1] is 95.5%; in test [3] it was 95.5% (inactive); in test [4] it was 81.3% (inactive); in test [5], 90.7% (inactive); in test [6] (setting [9]), 84%; in test [6] (setting [10]) it was 90.7%. Moreover, the Her2 level in test [2] was 106% (inactive). Further, in test [6] (H69AR cells + 2 uM doxorubicin), the differential viability (reversal) was 6.69% (inactive). In addition, the inhibition in test [7] is -2.47% (inactive); in test [8], -0.33% (inactive).

On to `CCN(c1cccc(C)c1)S(=O)(=O)c1ccc2[nH]c(=O)c(=O)[nH]c2c1`, for which the viability was 108% in test [1]; 108% (inactive) in test [3]; 88.7% (inactive) in test [4]; 92.1% (inactive) in test [5]; 90.8% in test [6] (setting [9]); 92.1% in test [6] (setting [10]). Also, in test [2], the Her2 level was 75% (inactive). In test [6] (H69AR cells + 2 uM doxorubicin), the differential viability (reversal) is 1.35% (inactive). For the same compound, the inhibition was -2.24% (inactive) in test [7] and 0.91% (inactive) in test [8].

Regarding `O=C(O)CN(c1ccccc1)C1SC(=O)NC1=O` (stereo not given), the viability is 85.5% in test [1]; 85.5% (inactive) in test [3]; 98.5% (inactive) in test [4]; 86.8% (inactive) in test [5]; 83.8% in test [6] (setting [9]); 86.8% in test [6] (setting [10]). Besides, in test [2], the Her2 level was 87.5% (inactive). Also, in test [6] (H69AR cells + 2 uM doxorubicin), the differential viability (reversal) is 3.04% (inactive). The inhibition is -4.93% (inactive) in test [7] and 2.79% (inactive) in test [8].

As to `CCOC(=O)CNC(=O)CSc1ncnc2c1cnn2-c1ccccc1`, the viability is 87.5% in test [1]; 87.5% (inactive) in test [3]; 97.4% (inactive) in test [4]; 102% (inactive) in test [5]; 95.1% in test [6] (setting [9]); 102% in test [6] (setting [10]). Also, the Her2 level in test [2] was 94% (inactive). In test [6] (H69AR cells + 2 uM doxorubicin), the differential viability (reversal) is 6.58% (inactive). Moreover, the inhibition is -4% (inactive) in test [7] and -2.26% (inactive) in test [8].

Turning to `CC1=C(C(=O)NCc2ccco2)C2(CCC(C)CC2)OC1=O` (stereo not given), the viability in test [1] is 89.5%; in test [3], 89.5% (inactive); in test [4], 94% (inactive); in test [5], 84% (inactive); in test [6] (setting [9]) it was 84.8%; in test [6] (setting [10]), 84%. In test [2], the Her2 level is 100% (inactive). The differential viability (reversal) in test [6] (H69AR cells + 2 uM doxorubicin) is -0.86% (inactive). In addition, the figures for the inhibition in test [7] and in test [8] were -4% (inactive) and -5.74% (inactive), respectively.

Turning to `O=C(Nc1ccccc1)N(CCN1CCOCC1)Cc1ccccc1F`, the viability in test [1] was 106%; in test [3] it was 106% (inactive); in test [4], 92.2% (inactive); in test [5], 92.3% (inactive); in test [6] (setting [9]), 108%; in test [6] (setting [10]), 92.3%. The Her2 level in test [2] was 103% (inactive). In test [6] (H69AR cells + 2 uM doxorubicin), the differential viability (reversal) was -16% (inactive). Moreover, the inhibition in test [7] was 2.11% (inactive); in test [8], 1.64% (inactive).

Regarding `S=c1[nH]nc(Cc2ccccc2)n1-c1ccccc1`, the viability in test [1] is 108%; in test [3], 108% (inactive); in test [4], 113% (inactive); in test [5] it was 92.9% (inactive); in test [6] (setting [9]), 86.7%; in test [6] (setting [10]), 92.9%. In addition, the Her2 level in test [2] is 112% (inactive). Moreover, in test [6] (H69AR cells + 2 uM doxorubicin), the differential viability (reversal) is 6.14% (inactive). The inhibition in test [7] is -4.1% (inactive); in test [8], -6.33% (inactive).

Consider `COc1ccc(OCC(O)Cn2c(Br)nc3c2c(=O)[nH]c(=O)n3C)cc1` (stereo not given), for which the viability in test [1] is 84%; in test [3] it was 84% (inactive); in test [4], 62.8% (inactive); in test [5], 28.5% (active); in test [6] (setting [9]), 57.1%; in test [6] (setting [10]), 28.5%. In test [2], the Her2 level is 72% (inactive). Moreover, the differential viability (reversal) in test [6] (H69AR cells + 2 uM doxorubicin) is -28.6% (inactive). The values for the inhibition in test [7] and in test [8] were -4.4% (inactive) and 10.7% (inactive), respectively.

With `CCCCOc1ccccc1C(=O)NCCCC(=O)O`, the viability in test [1] is 92.5%; in test [3], 92.5% (inactive); in test [4], 95.4% (inactive); in test [5] it was 87.1% (inactive); in test [6] (setting [9]) it was 79.6%; in test [6] (setting [10]), 87.1%. Besides, the Her2 level in test [2] is 80.5% (inactive). Besides, the differential viability (reversal) in test [6] (H69AR cells + 2 uM doxorubicin) is 7.52% (inactive). In addition, the inhibition in test [7] is -4.08% (inactive); in test [8], -0.55% (inactive).

With `Cn1c(=O)c2c(nc(NCc3ccc4c(c3)OCO4)n2Cc2ccccc2F)n(C)c1=O`, the viability in test [1] is 82%; in test [3], 82% (inactive); in test [4] it was 105% (inactive); in test [5] it was 76% (inactive); in test [6] (setting [9]), 84%; in test [6] (setting [10]) it was 76%. In test [2], the Her2 level was 60% (inactive). In addition, the differential viability (reversal) in test [6] (H69AR cells + 2 uM doxorubicin) was -8.01% (inactive). Besides, the inhibition in test [7] was -3.65% (inactive); in test [8] it was 7.3% (inactive).

As for `c1cn2cc(CSC3CCCCC3)nc2s1`, the viability is 84% in test [1]; 84% (inactive) in test [3]; 86.5% (inactive) in test [4]; 97.2% (inactive) in test [5]; 86.4% in test [6] (setting [9]); 97.2% in test [6] (setting [10]). Besides, the Her2 level in test [2] was 80% (inactive). Besides, the differential viability (reversal) in test [6] (H69AR cells + 2 uM doxorubicin) was 10.9% (inactive). Besides, the inhibition in test [7] is -7.16% (inactive); in test [8], 6.35% (inactive).

With `COc1ccc2c(c1)CCc1c(C(=O)NCc3cccnc3)noc1-2`, the viability is 97.5% in test [1]; 97.5% (inactive) in test [3]; 102% (inactive) in test [4]; 103% (inactive) in test [5]; 85.3% in test [6] (setting [9]); 103% in test [6] (setting [10]). Besides, in test [2], the Her2 level was 95.5% (inactive). In addition, the differential viability (reversal) in test [6] (H69AR cells + 2 uM doxorubicin) was 17.7% (inactive). Also, the inhibition in test [7] is -1.71% (inactive); in test [8] it was 0.55% (inactive).

Regarding `O=c1oc2ccccc2n1CCn1c2ccccc2c2nc3ccccc3nc21`, the viability was 85% in test [1]; 85% (inactive) in test [3]; 53.2% (inactive) in test [4]; 34.2% (active) in test [5]; 37.8% in test [6] (setting [9]); 34.2% in test [6] (setting [10]). In addition, the Her2 level in test [2] was 96% (inactive). Also, the differential viability (reversal) in test [6] (H69AR cells + 2 uM doxorubicin) was -3.67% (inactive). Besides, the inhibition in test [7] was -1.05% (inactive); in test [8], -3.71% (inactive).
